Key:
[1] = biological target: T1, Dual specificity mitogen-activated protein kinase kinase 6 (Homo sapiens) (UniProt P52564); experiment: Competitive binding affinity to MEK6 (unknown origin) at 10 uM in presence of ATP relative to control
T1 sequence (whole entry): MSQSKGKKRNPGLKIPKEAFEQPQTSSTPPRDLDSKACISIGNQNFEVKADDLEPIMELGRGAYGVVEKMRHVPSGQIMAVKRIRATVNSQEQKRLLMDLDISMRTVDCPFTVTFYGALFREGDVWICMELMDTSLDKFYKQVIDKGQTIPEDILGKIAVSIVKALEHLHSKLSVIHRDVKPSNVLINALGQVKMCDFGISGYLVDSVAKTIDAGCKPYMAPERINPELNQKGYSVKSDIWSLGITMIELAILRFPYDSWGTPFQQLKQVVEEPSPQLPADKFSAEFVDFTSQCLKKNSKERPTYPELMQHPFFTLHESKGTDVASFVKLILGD

[2] = biological target: Death-associated protein kinase 1 (Homo sapiens, UniProt P53355); experiment: Competitive binding affinity to DAPK1 (unknown origin) at 10 uM in presence of ATP relative to control
Sequence of Death-associated protein kinase 1 (P53355 whole entry, looked up): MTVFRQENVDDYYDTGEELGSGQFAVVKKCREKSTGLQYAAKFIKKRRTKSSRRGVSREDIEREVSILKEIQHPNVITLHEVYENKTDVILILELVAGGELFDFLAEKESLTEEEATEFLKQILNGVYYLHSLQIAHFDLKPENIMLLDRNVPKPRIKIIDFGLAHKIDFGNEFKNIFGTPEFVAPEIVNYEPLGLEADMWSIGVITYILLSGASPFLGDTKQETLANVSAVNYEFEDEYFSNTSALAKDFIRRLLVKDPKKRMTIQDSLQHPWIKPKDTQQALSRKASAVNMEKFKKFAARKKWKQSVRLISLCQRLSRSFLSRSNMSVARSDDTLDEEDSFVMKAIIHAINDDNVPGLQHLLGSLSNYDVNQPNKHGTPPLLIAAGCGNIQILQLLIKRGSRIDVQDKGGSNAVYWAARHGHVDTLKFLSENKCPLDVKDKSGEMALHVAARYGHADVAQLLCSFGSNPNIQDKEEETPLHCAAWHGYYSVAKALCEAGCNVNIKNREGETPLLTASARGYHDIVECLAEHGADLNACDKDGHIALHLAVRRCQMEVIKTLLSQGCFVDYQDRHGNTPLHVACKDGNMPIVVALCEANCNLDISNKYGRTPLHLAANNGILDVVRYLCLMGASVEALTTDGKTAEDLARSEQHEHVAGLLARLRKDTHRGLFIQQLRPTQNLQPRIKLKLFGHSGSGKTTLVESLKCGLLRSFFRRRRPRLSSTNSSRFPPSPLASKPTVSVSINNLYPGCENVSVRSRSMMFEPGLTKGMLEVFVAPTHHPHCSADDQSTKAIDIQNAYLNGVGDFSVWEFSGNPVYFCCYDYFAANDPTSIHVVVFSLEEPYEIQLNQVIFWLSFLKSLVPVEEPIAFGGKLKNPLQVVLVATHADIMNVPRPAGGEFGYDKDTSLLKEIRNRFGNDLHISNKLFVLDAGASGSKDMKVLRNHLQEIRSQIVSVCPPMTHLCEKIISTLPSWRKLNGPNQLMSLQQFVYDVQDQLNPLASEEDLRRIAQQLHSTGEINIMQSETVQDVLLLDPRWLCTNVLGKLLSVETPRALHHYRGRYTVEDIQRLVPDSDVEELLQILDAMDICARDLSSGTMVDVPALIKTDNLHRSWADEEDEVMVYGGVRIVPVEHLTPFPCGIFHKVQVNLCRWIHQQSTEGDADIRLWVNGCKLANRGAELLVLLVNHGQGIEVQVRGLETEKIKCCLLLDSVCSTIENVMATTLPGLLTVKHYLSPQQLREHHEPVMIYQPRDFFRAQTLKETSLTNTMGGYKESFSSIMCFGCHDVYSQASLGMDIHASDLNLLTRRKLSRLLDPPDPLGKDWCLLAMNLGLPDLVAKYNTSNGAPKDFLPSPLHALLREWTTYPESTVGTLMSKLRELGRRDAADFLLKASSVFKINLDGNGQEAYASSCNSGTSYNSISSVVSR

[3] = biological target: T2, Bone morphogenetic protein receptor type-2 (Homo sapiens) (UniProt Q13873); experiment: Competitive binding affinity to BMPR2 (unknown origin) at 10 uM in presence of ATP relative to control
T2 sequence (whole entry): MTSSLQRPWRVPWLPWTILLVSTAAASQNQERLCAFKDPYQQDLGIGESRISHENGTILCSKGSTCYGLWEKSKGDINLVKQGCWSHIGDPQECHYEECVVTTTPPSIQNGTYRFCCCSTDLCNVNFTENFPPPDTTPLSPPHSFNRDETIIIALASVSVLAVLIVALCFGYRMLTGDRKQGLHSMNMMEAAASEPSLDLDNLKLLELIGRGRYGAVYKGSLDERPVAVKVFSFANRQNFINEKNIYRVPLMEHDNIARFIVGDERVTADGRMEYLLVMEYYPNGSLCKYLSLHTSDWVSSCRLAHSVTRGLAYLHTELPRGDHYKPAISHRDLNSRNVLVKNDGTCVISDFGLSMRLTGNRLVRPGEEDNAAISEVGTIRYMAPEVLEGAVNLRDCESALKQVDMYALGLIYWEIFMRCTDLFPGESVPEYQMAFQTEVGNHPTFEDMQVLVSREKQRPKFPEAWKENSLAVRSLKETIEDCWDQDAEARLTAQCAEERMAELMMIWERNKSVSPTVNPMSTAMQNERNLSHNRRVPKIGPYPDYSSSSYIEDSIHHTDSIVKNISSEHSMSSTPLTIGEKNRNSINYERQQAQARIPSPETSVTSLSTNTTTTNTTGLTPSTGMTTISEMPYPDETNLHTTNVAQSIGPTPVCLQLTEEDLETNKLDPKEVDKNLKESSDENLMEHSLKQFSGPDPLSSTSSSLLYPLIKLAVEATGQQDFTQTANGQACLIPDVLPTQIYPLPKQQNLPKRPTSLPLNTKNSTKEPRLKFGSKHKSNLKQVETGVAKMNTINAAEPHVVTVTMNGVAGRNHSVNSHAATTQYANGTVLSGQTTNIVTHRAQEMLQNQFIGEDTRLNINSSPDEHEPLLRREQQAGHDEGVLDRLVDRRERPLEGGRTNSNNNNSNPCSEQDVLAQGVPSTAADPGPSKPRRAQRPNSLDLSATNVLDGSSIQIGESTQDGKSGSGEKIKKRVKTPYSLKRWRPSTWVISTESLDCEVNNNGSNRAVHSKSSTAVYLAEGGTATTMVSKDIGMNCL

[4] = biological target: Tyrosine-protein kinase Srms (Homo sapiens) (UniProt Q9H3Y6); experiment: Competitive binding affinity to SRMS (unknown origin) at 10 uM in presence of ATP relative to control
Sequence of Tyrosine-protein kinase Srms (Homo sapiens) (Q9H3Y6 whole entry): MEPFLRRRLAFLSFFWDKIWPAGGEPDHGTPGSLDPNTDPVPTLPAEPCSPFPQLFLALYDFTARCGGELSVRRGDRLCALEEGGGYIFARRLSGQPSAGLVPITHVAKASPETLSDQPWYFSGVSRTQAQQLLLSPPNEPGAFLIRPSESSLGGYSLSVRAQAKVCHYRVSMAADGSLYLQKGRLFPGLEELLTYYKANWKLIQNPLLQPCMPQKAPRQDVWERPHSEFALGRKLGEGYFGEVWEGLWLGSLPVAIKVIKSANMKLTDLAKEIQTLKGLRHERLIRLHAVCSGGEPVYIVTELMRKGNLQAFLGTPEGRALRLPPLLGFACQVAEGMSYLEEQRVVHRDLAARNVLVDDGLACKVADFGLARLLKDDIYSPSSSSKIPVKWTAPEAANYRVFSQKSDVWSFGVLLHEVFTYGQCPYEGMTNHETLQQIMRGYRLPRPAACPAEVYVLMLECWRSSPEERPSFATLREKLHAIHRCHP

[5] = biological target: T3, Serine/threonine-protein kinase RIO3 (Homo sapiens) (UniProt O14730); experiment: Competitive binding affinity to RIOK3 (unknown origin) at 10 uM in presence of ATP relative to control
T3 sequence (whole entry): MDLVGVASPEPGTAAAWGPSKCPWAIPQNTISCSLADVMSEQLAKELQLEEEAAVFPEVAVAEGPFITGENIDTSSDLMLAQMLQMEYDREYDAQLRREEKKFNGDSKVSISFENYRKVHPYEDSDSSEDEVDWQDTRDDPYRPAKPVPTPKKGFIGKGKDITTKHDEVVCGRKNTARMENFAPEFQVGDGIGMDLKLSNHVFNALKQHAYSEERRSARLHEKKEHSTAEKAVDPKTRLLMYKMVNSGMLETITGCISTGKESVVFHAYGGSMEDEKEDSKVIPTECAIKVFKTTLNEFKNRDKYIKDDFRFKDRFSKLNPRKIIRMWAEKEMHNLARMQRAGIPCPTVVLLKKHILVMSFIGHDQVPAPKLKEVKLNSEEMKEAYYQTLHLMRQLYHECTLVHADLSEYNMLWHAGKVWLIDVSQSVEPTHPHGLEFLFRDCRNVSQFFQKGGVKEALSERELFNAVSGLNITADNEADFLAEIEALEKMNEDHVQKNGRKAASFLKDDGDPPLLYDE

[6] = biological target: T4, Phosphatidylinositol 5-phosphate 4-kinase type-2 beta (Homo sapiens) (UniProt P78356); experiment: Competitive binding affinity to PIP5K2B (unknown origin) at 10 uM in presence of ATP relative to control
T4 sequence (whole entry): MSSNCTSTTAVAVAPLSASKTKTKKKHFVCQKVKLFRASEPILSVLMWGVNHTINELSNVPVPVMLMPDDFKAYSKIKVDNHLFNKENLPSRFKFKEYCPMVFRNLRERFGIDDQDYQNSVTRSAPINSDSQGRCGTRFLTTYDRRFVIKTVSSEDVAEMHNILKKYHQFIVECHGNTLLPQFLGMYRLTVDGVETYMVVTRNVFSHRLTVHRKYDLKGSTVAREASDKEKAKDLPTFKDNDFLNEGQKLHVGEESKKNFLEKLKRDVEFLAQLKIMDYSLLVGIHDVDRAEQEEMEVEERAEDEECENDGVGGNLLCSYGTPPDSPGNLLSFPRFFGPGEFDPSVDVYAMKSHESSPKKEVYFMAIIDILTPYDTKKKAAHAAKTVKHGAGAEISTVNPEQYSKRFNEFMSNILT

[7] = biological target: Serine/threonine-protein kinase PAK 2 (Homo sapiens) (UniProt Q13177); experiment: Competitive binding affinity to PAK2 (unknown origin) at 10 uM in presence of ATP relative to control
Sequence of Serine/threonine-protein kinase PAK 2 (Homo sapiens) (Q13177 whole entry): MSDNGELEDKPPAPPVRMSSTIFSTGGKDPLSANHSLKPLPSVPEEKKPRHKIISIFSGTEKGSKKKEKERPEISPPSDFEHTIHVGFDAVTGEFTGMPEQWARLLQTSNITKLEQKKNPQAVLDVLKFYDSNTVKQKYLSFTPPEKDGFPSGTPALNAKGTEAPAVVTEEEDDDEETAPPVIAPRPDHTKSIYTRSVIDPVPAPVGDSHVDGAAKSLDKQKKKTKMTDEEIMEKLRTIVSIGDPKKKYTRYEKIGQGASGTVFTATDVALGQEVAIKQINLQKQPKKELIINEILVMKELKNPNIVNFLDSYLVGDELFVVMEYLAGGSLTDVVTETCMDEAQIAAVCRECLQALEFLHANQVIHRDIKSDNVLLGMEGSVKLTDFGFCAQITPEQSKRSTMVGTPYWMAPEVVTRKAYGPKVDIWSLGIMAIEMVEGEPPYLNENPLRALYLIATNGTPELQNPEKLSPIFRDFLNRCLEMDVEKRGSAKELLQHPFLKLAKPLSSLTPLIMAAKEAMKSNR
Method in brief: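 In vitro ATP-site competition binding assay across a diverse panel of 128 kinases, with compound tested at a single concentration. Kinase selectivity scores (S15) were calculated from the panel profiles.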

SMILES | inhibition [1] [%] | inhibition [3] [%] | inhibition [4] [%] | inhibition [5] [%] | inhibition [6] [%] | inhibition [7] [%] | inhibition [2] [%]
O[C@H]1CC[C@H](Nc2nccc(-c3n[nH]c4ccccc34)n2)CC1 | – | – | – | – | – | 82 | –
O[C@H]1CC[C@H](Nc2nccc(-n3nnc4ccccc43)n2)CC1 | 96 | 85 | < 50 | < 50 | 74 | < 50 | 98

Second part, led by results:

inhibition [1] [%] | inhibition [3] [%] | inhibition [4] [%] | inhibition [5] [%] | inhibition [6] [%] | inhibition [7] [%] | SMILES | inhibition [2] [%]
90 | < 50 | < 50 | < 50 | 92 | < 50 | O[C@H]1CC[C@H](Nc2nccc(-n3ncc4ccccc43)n2)CC1 | < 50
90 | < 50 | < 50 | < 50 | < 50 | < 50 | O[C@H]1CC[C@H](Nc2nccc(-n3ccc4ccccc43)n2)CC1 | < 50
> 85 | – | – | – | – | – | CS(=O)(=O)CCCOc1cccc2c1ccn2-c1ccnc(N[C@H]2CC[C@H](C(=O)N3CCC(O)CC3)CC2)n1 | > 85
